# Assay results gathered from unrelated publications.
# Protocols differ between the studies behind these lines.
# Target: Peripheral plasma membrane protein CASK (CASK, Homo sapiens, UniProt O14936)
# Residues used in one study (O14936 1-926): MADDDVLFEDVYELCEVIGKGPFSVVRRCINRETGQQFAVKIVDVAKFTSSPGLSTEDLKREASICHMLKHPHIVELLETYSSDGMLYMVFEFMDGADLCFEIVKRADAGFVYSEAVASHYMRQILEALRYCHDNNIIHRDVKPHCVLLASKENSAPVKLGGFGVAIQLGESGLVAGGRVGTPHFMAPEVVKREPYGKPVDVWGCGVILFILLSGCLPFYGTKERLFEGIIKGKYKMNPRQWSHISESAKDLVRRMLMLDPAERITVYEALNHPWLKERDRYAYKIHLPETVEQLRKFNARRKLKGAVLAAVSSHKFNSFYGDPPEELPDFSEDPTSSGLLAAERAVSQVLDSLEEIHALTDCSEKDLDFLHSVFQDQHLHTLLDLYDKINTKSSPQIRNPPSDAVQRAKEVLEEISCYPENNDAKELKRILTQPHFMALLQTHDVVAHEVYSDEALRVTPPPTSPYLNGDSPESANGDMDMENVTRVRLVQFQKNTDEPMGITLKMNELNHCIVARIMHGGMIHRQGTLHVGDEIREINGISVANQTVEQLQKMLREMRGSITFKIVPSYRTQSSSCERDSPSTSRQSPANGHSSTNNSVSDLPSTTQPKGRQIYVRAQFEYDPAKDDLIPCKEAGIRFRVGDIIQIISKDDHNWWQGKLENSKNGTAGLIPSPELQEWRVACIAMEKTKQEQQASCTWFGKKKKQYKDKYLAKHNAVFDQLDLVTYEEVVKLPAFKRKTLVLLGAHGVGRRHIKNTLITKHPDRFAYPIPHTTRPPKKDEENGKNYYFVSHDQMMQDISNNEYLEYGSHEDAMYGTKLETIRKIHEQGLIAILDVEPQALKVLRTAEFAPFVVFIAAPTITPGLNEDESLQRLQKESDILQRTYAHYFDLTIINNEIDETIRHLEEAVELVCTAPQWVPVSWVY
Structure (SMILES),test,setting,remaining binding [%]
CNC(=O)[C@@H]1CC[C@@H](n2c(-c3ccc4cnccc4c3)nc3ccc(C(=O)NCc4cccc(C(N)=O)c4)cc32)C1,"binding, competition with immobilised ligand",1 µM,82
c1cnn2ncc(-c3ccnc(N4CCC45COC5)n3)c2c1,binding,1 µM,81
Cc1cnc(Nc2ccc(C(=O)N3CCC(N4CCCC4)CC3)cc2)nc1-c1cc2ccccc2s1,"binding, competition with immobilised ligand",1 µM,100
CSc1cccnc1N1CCN(Cc2nc3ccccc3[nH]2)CC1,"cell-free assay, competition with immobilised ligand",1 µM,100
FC(F)(F)Oc1cccc(-c2cnc3ccc(-c4ccncc4)nn23)c1,"cell-free assay, competition with immobilised ligand",5 µM,50
COc1ncc2cc3ccccc3nc2c1C#N,"cell-free assay, competition with immobilised ligand",5 µM,99
C[C@H]1CCN(c2nccc(-c3cnn4ncccc34)n2)C1,binding,1 µM,74
O=C(c1ccc(Nc2ncc(Cl)c(-c3cc4ccccc4s3)n2)cc1)N1CCC(N2CCCC2)CC1,"binding, competition with immobilised ligand",1 µM,74
O=C(Nc1cccnn1)N1CCC(=Cc2cccc(Oc3ccc(C(F)(F)F)cn3)c2)CC1,"cell-free assay, competition with immobilised ligand",1 µM,92
O=C(NCC1CCOCC1)c1n[nH]cc1NC(=O)c1c(F)cccc1F,"binding, competition with immobilised ligand",1 µM,61
N[C@H]1CCN(c2nccc(-c3cnn4ncccc34)n2)C1,"binding, competition with immobilised ligand",1 µM,100
Cn1nc(C(=O)NCc2ccc(C(=O)O)cc2)cc1-c1ccc2[nH]ccc2c1,"cell-free assay, competition with immobilised ligand",0.1 µM,69
CN(C)c1nccc(-c2cnn3ncccc23)n1,"binding, competition with immobilised ligand",1 µM,90
FC(F)(F)c1ccc2c(c1)nc(-c1cccnc1)n2C1CC1,"cell-free assay, competition with immobilised ligand",1 µM,100
CCN1CCN(Cc2ccc(C(=O)Nc3ccc(C)c(Oc4ccc5c(c4)CC(=O)N5)c3)cc2C(F)(F)F)CC1,"binding, competition with immobilised ligand",1 µM,100
CN(c1nccc(-c2cnn3ncccc23)n1)C1CC1,binding,1 µM,100
COc1cnc(Nc2cccc(S(N)(=O)=O)c2)nc1N1CCN(c2ccccc2)CC1,"binding, competition with immobilised ligand",1 µM,95
Cc1c(NC(=O)c2cc(C(N)=O)nc3cc(F)ccc23)c(C(F)(F)F)nn1Cc1ccc(C#N)cc1,"cell-free assay, competition with immobilised ligand",1 µM,71
O=C(c1ccc(Nc2nccc(-c3cc4ccccc4s3)n2)cc1)N1CCC(N2CCCC2)CC1,"binding, competition with immobilised ligand",1 µM,85
Cn1nc(C(F)(F)F)cc1-c1cnc(N2CCc3cc(S(=O)(=O)Nc4c(F)cc(Cl)cc4F)cc(N4CCCC4=O)c32)nc1,"cell-free assay, competition with immobilised ligand",1 µM,77
CN(CCCC(F)(F)F)c1nccc(-c2cnn3ncccc23)n1,binding,1 µM,100
